# Results reported in publication PMC6153321 (Pharmacology Research & Perspectives, 2018).
# Bridge positions count the residues as written; N and C are the ends. Square brackets hold non-standard residues; d marks the D form. Ends that are not written are not given here. Peptide text beside a SMILES is read from it. I, II: the chains in the order shown. S5 = C=CCCC[C@](C)(N)C(=O)O
# Key:
# GH3B6 cells = conditions: cited from earlier work
# RXFP2 = RXFP2 (Homo sapiens, UniProt Q8WXD0); experiment: CAMYEL BRET real-time cAMP activation, HEK-RXFP2 cells; format: cell-based
# RXFP2, sequence (Q8WXD0 whole entry): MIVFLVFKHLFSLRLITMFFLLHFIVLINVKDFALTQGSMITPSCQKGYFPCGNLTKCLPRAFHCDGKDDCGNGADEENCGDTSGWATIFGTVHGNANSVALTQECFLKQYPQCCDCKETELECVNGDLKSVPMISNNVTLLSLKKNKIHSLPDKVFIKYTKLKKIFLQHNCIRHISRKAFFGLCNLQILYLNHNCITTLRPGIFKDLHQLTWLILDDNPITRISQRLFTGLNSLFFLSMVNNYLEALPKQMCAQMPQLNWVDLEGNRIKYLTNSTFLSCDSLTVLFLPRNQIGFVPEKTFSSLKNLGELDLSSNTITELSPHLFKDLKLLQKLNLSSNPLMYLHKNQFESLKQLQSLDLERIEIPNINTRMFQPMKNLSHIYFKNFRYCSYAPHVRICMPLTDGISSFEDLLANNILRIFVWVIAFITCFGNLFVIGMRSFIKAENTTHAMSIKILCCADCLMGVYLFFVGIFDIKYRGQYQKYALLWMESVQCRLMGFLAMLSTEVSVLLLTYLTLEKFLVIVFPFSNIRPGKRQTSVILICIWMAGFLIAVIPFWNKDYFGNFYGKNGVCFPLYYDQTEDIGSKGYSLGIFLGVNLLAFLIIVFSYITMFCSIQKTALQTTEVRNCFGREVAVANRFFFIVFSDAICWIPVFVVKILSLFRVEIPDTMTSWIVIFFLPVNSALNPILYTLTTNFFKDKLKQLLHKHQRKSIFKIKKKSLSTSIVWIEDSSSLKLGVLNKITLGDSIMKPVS
# In short: (§1)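 HEK cells stably expressing RXFP1 (HEK293T background) or RXFP2 were transiently transfected with CAMYEL, then reseeded next day in phenol-red-free complete medium with 25 mmol L⁻¹ HEPES. At 37°C, cells got coelenterazine h (5 μmol L⁻¹ final) for a 5-min baseline, then vehicle, forskolin or agonist for 45 min. Read-out was vehicle-subtracted citrine/Rluc BRET ratio, sign-inverted. Agonist curves at 5 and 45 min as % of 10 μmol L⁻¹ forskolin maximum; n=3.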
# RXFP3 [1] = target: T1, RXFP3 (Homo sapiens, UniProt Q9NSD7); experiment: CAMYEL BRET inhibition of forskolin-stimulated cAMP, CHO-RXFP3 cells; format: cell-based; conditions: agonist 100 nmol L^−1‐10 μmol L^−1, at about 20‐25 minutes
# T1 sequence (Q9NSD7 1-469): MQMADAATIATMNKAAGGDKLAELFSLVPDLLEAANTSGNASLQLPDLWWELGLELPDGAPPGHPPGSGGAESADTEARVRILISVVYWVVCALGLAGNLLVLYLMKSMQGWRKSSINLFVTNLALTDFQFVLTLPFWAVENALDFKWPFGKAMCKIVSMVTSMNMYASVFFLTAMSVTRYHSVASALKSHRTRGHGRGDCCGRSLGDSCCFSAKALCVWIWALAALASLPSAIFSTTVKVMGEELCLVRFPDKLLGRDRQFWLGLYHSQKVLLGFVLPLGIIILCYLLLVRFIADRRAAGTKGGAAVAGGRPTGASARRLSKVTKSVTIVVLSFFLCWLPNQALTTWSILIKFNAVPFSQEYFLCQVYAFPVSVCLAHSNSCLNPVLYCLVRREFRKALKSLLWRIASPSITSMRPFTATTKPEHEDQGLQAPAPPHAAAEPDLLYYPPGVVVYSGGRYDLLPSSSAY
# RXFP3 [2] = target: T1, RXFP3; experiment: CAMYEL BRET inhibition of forskolin-stimulated cAMP, HEK-RXFP3 cells; format: cell-based; conditions: 45 minutes, mean ± SEM, three independent experiments
# β‐adrenoceptors [3] = experiment: CAMYEL BRET isoprenaline-induced cAMP, HEK293A parental cells; format: cell-based, human; conditions: 10 μmol L^−1
# In short: (§2)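 HEK293A parental or Gαs-knockout cells were co-transfected with CAMYEL and RXFP1, then reseeded overnight in phenol-red-free HEPES medium. Isoprenaline (10 μmol L⁻¹) served as a control for endogenous Gαs-coupled β-adrenoceptor signalling. Read-out: vehicle-subtracted, sign-inverted 535/475 nm BRET ratio; three independent experiments.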
# β‐adrenoceptors [4] = experiment: CAMYEL BRET isoprenaline-induced cAMP, HEK293A ΔGαs cells; format: cell-based, human; conditions: 10 μmol L^−1
# In short: as §2
# adenylate cyclase [5] = experiment: CAMYEL BRET forskolin-induced cAMP, HEK-RXFP1 cells; format: cell-based, human; conditions: 45 minutes, three independent experiments
# In short: as §1
# adenylate cyclase [6] = experiment: CAMYEL BRET forskolin-induced cAMP, HEK-RXFP2 cells; format: cell-based, human; conditions: 45 minutes
# In short: as §1
# adenylate cyclase [7] = experiment: CAMYEL BRET forskolin-induced cAMP, THP-1 CAMYEL cells; format: cell-based, human; conditions: high-CAMYEL THP‐1 cells, three independent experiments
# adenylate cyclase [8] = conditions: cited from earlier work
# adenylate cyclase [9] = experiment: CAMYEL BRET forskolin-induced cAMP, HEK293A ΔGαs cells; format: cell-based, human
# adenylate cyclase [10] = experiment: CAMYEL BRET forskolin-induced cAMP, HEK293A parental cells; format: cell-based, human; conditions: 45 minutes, three independent experiments
compound,measurement,setting,value
thyrotropin‐releasing hormone,cAMP activity reported by AC8‐localized sensor,GH3B6 cells,increases in cAMP activity
same,cAMP activity reported by cytosolic or plasma membrane FRET biosensors,GH3B6 cells,not the cytosolic or membrane forms
"I: PTPEMREKLCGHHFVRALVRVCGGPRWSTEA / II: AAATNPARYCCLSGCTQQDLLTLCPY (disulfide I:10-II:11, I:22-II:24, II:10-II:15) [INSL3]",potency increase between 5 and 45 minutes,RXFP2; P < 0.01,~10 fold
same,temporal pattern of cAMP activity,RXFP2; sub‐maximal concentrations,"slow, sustained increases"
CC[C@H](C)[C@@H]1NC(=O)[C@H](Cc2ccccc2)NC(=O)[C@H](CCC(=O)O)NC(=O)[C@H](CCCNC(=N)N)NC(=O)CNC(=O)[C@@H](NC(=O)[C@H](CC(C)C)NC(=O)[C@H](CCCNC(=N)N)NC(=O)[C@@H](NC(=O)CNC(=O)[C@H](Cc2ccc(O)cc2)NC(=O)[C@@H]2CCCN2C(=O)[C@H](C)NC(=O)[C@H](C)NC(=O)[C@@H](N)CCCNC(=N)N)C(C)C)CSSC[C@H](N)C(=O)N[C@@H](CCCCN)C(=O)N[C@@H](Cc2c[nH]c3ccccc23)C(=O)NCC(=O)N[C@@H](C)C(=O)N[C@@H](CO)C(=O)N[C@@H](CCCCN)C(=O)N[C@@H](CO)C(=O)N[C@@H](CCC(=O)O)C(=O)N[C@@H]([C@@H](C)CC)C(=O)N[C@@H](CO)C(=O)N[C@@H](CO)C(=O)N[C@@H](CC(C)C)C(=O)N[C@H](C(=O)O)CSSC[C@@H](C(=O)NCC(=O)NCC(=O)N[C@@H](CO)C(=O)N[C@@H](CCCNC(=N)N)C(=O)N[C@@H](Cc2c[nH]c3ccccc23)C(=O)O)NC(=O)[C@H]([C@@H](C)O)NC(=O)[C@H](Cc2ccccc2)NC(=O)[C@H]([C@@H](C)CC)NC(=O)[C@H](C(C)C)NC(=O)[C@H](C)NC(=O)[C@H](CCCNC(=N)N)NC1=O [Analogue 2],inhibition of forskolin-stimulated cAMP at higher concentrations,RXFP3 [1],Complete or near‐complete inhibition
same,pEC50,RXFP3 [2],Ambiguous
CC(C)NCC(O)c1ccc(O)c(O)c1 (centres unmarked) [Isoprenaline],cAMP response to isoprenaline,β‐adrenoceptors [3],robust in the parental cells
same,cAMP response to isoprenaline,β‐adrenoceptors [4],abolished in the ΔGαs cells
"vasoactive intestinal peptide: treatment of GH3B6 cells in cited work (ref 49) (HSDAVFTDNYTRLRKQMAVKKYLNSILN; ends and bridges not checked; UniProt P01282 125-152, looked up)",cAMP activity reported by AC8‐localized sensor,GH3B6 cells,not detected by an AC8‐localized sensor
CC[C@H](C)[C@@H]1NC(=O)[C@H](Cc2ccccc2)NC(=O)[C@@](C)(NC(=O)[C@H](CCCNC(=N)N)NC(=O)CNC(=O)[C@@H](N)CO)CCCC=CCCC[C@@](C)(C(=O)N[C@H](C(=O)N[C@H](C(=O)N[C@@H](Cc2ccccc2)C(=O)N[C@H](C(=O)N[C@@H](CO)C(=O)NCC(=O)NCC(=O)N[C@@H](CO)C(=O)N[C@@H](CCCNC(=N)N)C(=O)N[C@@H](Cc2c[nH]c3ccccc23)C(N)=O)[C@@H](C)O)[C@@H](C)CC)C(C)C)NC(=O)[C@H](CCCNC(=N)N)NC1=O [Peptide 5] (H-SGR[S5]FIR[S5]VIFTSGGSRW-NH2; staple 4-8; N-terminus and C-terminus assumed),inhibition of forskolin-stimulated cAMP at higher concentrations,RXFP3 [1],Complete or near‐complete inhibition
C=C[C@@]1(C)CC(=O)[C@]2(O)[C@@]3(C)[C@@H](O)CCC(C)(C)[C@@H]3[C@H](O)[C@H](OC(C)=O)[C@@]2(C)O1 [forskolin],potency (pEC50) of forskolin,adenylate cyclase [5],6.77 ± 0.07
same,potency (pEC50) of forskolin,"adenylate cyclase [6]; HEK‐RXFP2, three independent experiments",5.92 ± 0.08
same,forskolin potency in HEK‐RXFP2 relative to HEK‐RXFP1 cells,adenylate cyclase [6]; P < 0.01,nearly ten times lower than that seen in the HEK‐RXFP1 cells
same,potency of forskolin (pEC50),adenylate cyclase [7]; 5 minutes,5.29 ± 0.03
same,potency of forskolin (pEC50),adenylate cyclase [7]; 45 minutes,4.93 ± 0.05
same,affinity for adenylate cyclase in the absence of Gαs,adenylate cyclase [8],lower affinity for adenylate cyclase in the absence of Gαs
same,potency of forskolin (pEC50),"adenylate cyclase [9]; 45 minutes, HEK293A ΔGαs with re‐expression of Gαs, three independent experiments",7.1 ± 1.29
same,forskolin-induced cAMP activity,"adenylate cyclase [9]; HEK293A ΔGαs, without Gαs re-expression",very weak cAMP activity
same,forskolin concentration required to detect a cAMP increase,"adenylate cyclase [9]; HEK293A ΔGαs, increase only transient",> 10 µmol/L
same,potency of forskolin (pEC50),adenylate cyclase [10],5.91 ± 0.04
